From ChEMBL document CHEMBL4219111, “Multifunctional 5,6-dimethoxybenzo[d]isothiazol-3(2H)-one-N-alkylbenzylamine derivatives with acetylcholinesterase, monoamine oxidases and β-amyloid aggregation inhibitory activities as potential agents against Alzheimer's disease” (Bioorg Med Chem, 2018)
The source made the active and inactive calls. No cut-off for these calls is given here.

Legend:
[1] = molecular target: T1, Amine oxidase [flavin-containing] B (Homo sapiens, UniProt P27338); test: Inhibition of recombinant human MAO-B using kynuramine as substrate after 30 mins by fluorescence assay
T1 sequence (P27338 whole entry): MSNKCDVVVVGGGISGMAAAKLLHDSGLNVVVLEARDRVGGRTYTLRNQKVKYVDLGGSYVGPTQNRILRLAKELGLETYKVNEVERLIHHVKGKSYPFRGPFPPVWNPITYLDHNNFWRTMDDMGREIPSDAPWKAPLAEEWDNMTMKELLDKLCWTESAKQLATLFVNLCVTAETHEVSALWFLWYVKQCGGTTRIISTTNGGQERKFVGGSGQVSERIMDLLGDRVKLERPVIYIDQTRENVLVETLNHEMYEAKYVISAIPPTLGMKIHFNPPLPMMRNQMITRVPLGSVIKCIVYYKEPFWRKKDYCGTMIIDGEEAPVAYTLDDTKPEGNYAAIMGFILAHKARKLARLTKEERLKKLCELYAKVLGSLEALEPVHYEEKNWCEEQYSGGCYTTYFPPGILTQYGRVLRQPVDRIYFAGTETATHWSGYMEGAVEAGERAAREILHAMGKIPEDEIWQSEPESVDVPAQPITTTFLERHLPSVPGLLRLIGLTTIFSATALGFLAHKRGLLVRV

[2] = molecular target: Acetylcholinesterase (Electrophorus electricus) (UniProt O42275); test: Mixed type inhibition of Electrophorus electricus AChE at 0.1 to 0.5 uM using varying levels of acetylthiocholine iodide as substrate incubated for 15 mins followed by substrate addition by Lineweaver-Burk plot analysis
Homo sapiens = species: Homo sapiens; test: Selectivity index, ratio of IC50 for recombinant human MAO-A to IC50 for recombinant human MAO-B
Outline: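 Ratio of IC50s, each from a sigmoidal curve of initial kynuramine oxidation rate versus log inhibitor concentration. Curves used six concentrations within 0-100 µM, spanning at least three orders of magnitude. IC50s determined in triplicate.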

[3] = molecular target: T2, Amine oxidase [flavin-containing] A (Homo sapiens, UniProt P21397); test: Inhibition of recombinant human MAO-A using kynuramine as substrate after 30 mins by fluorescence assay
T2 sequence (P21397 whole entry): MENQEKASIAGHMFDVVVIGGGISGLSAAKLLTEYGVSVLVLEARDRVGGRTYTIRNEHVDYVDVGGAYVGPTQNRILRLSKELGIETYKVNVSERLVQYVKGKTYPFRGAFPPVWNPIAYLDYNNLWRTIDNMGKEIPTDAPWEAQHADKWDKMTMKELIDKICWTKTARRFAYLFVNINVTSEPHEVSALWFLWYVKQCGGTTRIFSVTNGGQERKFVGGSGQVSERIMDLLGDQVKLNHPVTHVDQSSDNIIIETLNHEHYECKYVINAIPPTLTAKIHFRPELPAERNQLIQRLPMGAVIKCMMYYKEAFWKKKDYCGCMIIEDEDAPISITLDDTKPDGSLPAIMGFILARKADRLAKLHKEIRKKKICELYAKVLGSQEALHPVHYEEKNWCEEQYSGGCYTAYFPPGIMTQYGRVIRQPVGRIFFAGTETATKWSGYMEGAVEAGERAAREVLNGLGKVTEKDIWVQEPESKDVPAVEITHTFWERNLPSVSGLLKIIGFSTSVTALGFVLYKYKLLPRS

[4] = Effective permeability of the compound at 100 ug/ml after 18 hrs by PAMPA-BBB assay
[5] = Antioxidant activity assessed as trolox equivalents of AAPH radical scavenging activity at 5 uM preincubated for 15 mins followed by AAPH addition measured every min for 90 mins by ORAC-FL assay; format: functional
Outline: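 ORAC-FL in 75 mM phosphate buffer pH 7.4, 200 µL final. Sample plus fluorescein (150 nM final) pre-incubated 15 min at 37 °C, then AAPH added (12 mM final). Fluorescence read every minute for 90 min, ex 485/em 535 nm, normalized to FL+AAPH blank. Trolox standard 1-8 µM final; values given as µM Trolox equivalent per µM compound. Duplicate wells, at least three independent assays.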

Acetylcholinesterase = Acetylcholinesterase (Electrophorus electricus, UniProt O42275); test: Inhibition of Electrophorus electricus AChE using acetylthiocholine iodide as substrate measured after 15 mins by Ellman's method
[6] = molecular target: Amyloid-beta precursor protein (Homo sapiens) (UniProt P05067); test: Inhibition of self-induced aggregation of amyloid beta (1 to 42) (unknown origin) at 25 uM after 24 hrs by thioflavin T fluorescence-based fluorometric method relative to control
Outline: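 Aβ1-42 pretreated in HFIP 24 h at room temperature, dried, redissolved in DMSO. Peptide (25 µM final) incubated with compound (25 µM final) in 50 mM phosphate pH 7.4 for 24 h at 37 °C. ThT (5 µM) added in 50 mM glycine-NaOH pH 8.5; fluorescence read at ex 446/em 490 nm. Inhibition = (1 − IFi/IFc)×100 after background subtraction, triplicate.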

Rattus norvegicus = species: Rattus norvegicus; test: Inhibition of rat serum BuChE using butyrylthiocholine iodide as substrate measured at 50 uM after 15 mins by Ellman's method relative to control
Outline: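 Rat serum (25%) as enzyme source; modified Ellman method in […] pH 7.4 with 1 mmol/L butyrylthiocholine iodide and 0.2% DTNB; 37 °C for 15 min, absorbance at 405 nm. Percent inhibition at 50 µM test compound, each concentration in triplicate.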

[7] = molecular target: T1, Amine oxidase [flavin-containing] B; test: Inhibition of recombinant human MAO-B at 10 uM using kynuramine as substrate after 30 mins by fluorescence assay relative to control; settings: 0.5 h
Outline: (§1)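 Recombinant human MAO-A or MAO-B, kynuramine substrate (45 µM for MAO-A, 30 µM for MAO-B), in 100 mM potassium phosphate pH 7.40 with 20.2 mM KCl and under 4% DMSO. Enzyme (7.5 µg/mL) starts the reaction; 30 min at 37 °C. Stopped with NaOH plus water, centrifuged, supernatant fluorescence read at ex 310/em 400 nm. Percent inhibition at 10 µM.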

[8] = molecular target: T2, Amine oxidase [flavin-containing] A; test: Inhibition of recombinant human MAO-A at 10 uM using kynuramine as substrate after 30 mins by fluorescence assay relative to control; settings: 0.5 h; outline: as §1
[9] = Inhibition of rat serum BuChE using butyrylthiocholine iodide as substrate measured after 15 mins by Ellman's method

Sequence of Amyloid-beta precursor protein (Homo sapiens) (P05067 whole entry): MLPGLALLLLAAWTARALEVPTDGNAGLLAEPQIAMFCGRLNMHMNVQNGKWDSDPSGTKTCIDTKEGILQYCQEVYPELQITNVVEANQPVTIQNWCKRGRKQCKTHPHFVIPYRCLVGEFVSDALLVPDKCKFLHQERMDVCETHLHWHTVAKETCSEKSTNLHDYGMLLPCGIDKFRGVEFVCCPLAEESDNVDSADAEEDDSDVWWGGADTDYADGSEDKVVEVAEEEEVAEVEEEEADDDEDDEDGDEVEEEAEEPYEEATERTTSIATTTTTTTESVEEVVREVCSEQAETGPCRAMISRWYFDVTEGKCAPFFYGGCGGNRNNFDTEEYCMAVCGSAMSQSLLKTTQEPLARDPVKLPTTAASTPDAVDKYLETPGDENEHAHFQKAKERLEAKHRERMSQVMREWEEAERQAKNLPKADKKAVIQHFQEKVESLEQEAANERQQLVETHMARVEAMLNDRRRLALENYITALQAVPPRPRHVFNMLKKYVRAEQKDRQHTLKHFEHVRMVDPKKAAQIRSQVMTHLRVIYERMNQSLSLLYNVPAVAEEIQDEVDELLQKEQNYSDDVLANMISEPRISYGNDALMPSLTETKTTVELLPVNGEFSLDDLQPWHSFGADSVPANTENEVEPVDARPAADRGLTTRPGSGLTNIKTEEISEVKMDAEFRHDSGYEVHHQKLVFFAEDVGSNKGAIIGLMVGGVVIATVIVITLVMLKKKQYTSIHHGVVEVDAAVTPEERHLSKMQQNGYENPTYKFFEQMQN
Sequence of Acetylcholinesterase (O42275 whole entry): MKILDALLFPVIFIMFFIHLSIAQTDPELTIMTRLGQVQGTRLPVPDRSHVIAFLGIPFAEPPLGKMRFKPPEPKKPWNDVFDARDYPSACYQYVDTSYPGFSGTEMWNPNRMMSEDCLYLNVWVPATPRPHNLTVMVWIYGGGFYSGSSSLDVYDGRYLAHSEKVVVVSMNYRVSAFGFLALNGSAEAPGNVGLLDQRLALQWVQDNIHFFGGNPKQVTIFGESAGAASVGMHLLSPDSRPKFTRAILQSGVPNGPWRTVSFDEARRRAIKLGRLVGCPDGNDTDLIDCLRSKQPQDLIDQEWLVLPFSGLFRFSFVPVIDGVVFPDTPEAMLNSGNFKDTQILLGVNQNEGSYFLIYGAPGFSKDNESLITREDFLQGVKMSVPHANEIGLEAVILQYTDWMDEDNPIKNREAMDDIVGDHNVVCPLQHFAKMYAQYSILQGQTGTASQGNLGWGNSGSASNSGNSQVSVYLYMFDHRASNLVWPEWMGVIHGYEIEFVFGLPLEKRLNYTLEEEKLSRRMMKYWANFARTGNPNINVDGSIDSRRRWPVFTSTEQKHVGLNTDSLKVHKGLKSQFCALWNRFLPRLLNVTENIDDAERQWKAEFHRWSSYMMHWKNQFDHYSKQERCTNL
Sequence of Acetylcholinesterase (Electrophorus electricus) (O42275 24-633 limits assumed): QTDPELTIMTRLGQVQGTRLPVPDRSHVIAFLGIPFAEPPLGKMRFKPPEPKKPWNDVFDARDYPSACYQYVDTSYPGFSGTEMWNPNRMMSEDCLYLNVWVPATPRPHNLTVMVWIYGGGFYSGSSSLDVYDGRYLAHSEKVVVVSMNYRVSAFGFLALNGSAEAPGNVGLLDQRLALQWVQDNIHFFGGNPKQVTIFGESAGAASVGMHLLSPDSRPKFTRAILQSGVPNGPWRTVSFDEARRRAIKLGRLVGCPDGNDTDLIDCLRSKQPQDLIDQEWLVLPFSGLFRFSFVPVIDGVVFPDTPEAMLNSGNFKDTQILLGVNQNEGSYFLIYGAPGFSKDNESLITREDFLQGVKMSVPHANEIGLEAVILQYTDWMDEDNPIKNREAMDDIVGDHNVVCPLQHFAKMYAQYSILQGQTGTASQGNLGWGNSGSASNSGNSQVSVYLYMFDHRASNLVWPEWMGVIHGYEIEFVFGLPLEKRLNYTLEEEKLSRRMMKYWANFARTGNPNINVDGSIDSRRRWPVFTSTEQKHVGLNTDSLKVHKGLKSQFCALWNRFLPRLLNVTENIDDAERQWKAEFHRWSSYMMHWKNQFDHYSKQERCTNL

| Structure (SMILES) | IC50 [1] [µM] | inhibition [2] | Ratio IC50 (Homo sapiens) | IC50 [3] [µM] | Papp at 18 h, 100 ug/ml [4] [×10⁻⁶ cm/s] | Activity [5] [equiv] | IC50 (Acetylcholinesterase) [µM] | inhibition [6] [%] | inhibition (Rattus norvegicus) [%] | inhibition at 10 µM [7] [%] | inhibition at 10 µM [8] [%] | IC50 [9] [µM] |
| --- | --- | --- | --- | --- | --- | --- | --- | --- | --- | --- | --- | --- |
| CCN(CCCCCCn1sc2cc(OC)c(OC)cc2c1=O)Cc1ccccc1 | 20.1 | Active | 0.41 | 8.2 | 15.6 | 0.27 | 0.29 | 35.4 | 48.2 | – | – | – |
| CCN(CCCCn1sc2cc(OC)c(OC)cc2c1=O)Cc1ccccc1OC | 19.4 | – | 0.49 | 9.6 | – | 0.3 | 4.99 | 21.1 | 36.4 | – | – | – |
| CCN(CCCn1sc2cc(OC)c(OC)cc2c1=O)Cc1ccccc1N(C)C | – | – | – | 16.6 | – | 0.22 | 9.7 | 19.8 | 27.9 | 45.4 | – | – |
| CCN(CCCn1sc2cc(OC)c(OC)cc2c1=O)Cc1ccccc1OC | – | – | – | 15.5 | – | 0.82 | 8.3 | 12.4 | 18.9 | 37 | – | – |
| COc1cc2sn(CCCCN(C)Cc3ccccc3)c(=O)c2cc1OC | 19.7 | – | 0.45 | 8.9 | – | 0.21 | 1.2 | 17.3 | 14.7 | – | – | – |
| CCN(CCCCCCn1c(=O)c2cc(OC)c(OC)cc2[s+]1[O-])Cc1ccccc1 (configuration not stated) | – | – | – | – | – | 0.23 | 0.38 | 29.2 | 8.1 | 14.6 | 21.5 | – |
| COc1cc2sn(CCCN(C)Cc3ccccc3)c(=O)c2cc1OC | – | – | – | 6.9 | – | 0.91 | 7.5 | 7.6 | 11.5 | 44.4 | – | – |
| COc1ccccc1CN(C)CCCCCCn1sc2cc(OC)c(OC)cc2c1=O | 13.7 | – | 1.45 | 19.9 | – | 0.26 | 0.61 | 20.2 | 28.8 | – | – | – |
| COc1ccccc1CN(C)CCCCCCN1C(=O)c2cc(OC)c(OC)cc2S1(=O)=O | – | – | – | – | – | 0.16 | 1.02 | 23.9 | < 5 | 29.2 | 28.1 | – |
| CCN(CCCn1sc2cc(OC)c(OC)cc2c1=O)Cc1ccccc1 | – | – | – | 9.9 | – | 0.84 | 6.65 | 19.6 | 12.3 | 46.3 | – | – |
| CCN(CCCCn1sc2cc(OC)c(OC)cc2c1=O)Cc1ccccc1 | 20.1 | – | 0.99 | 19.9 | – | 0.53 | 0.8 | 9.4 | 21.8 | – | – | – |
| COc1ccccc1CN(C)CCCn1sc2cc(OC)c(OC)cc2c1=O | – | – | – | 9.4 | – | 0.83 | 12 | 21.8 | 10.8 | 48.6 | – | – |
| CCN(CCCCn1sc2cc(OC)c(OC)cc2c1=O)Cc1ccc(N(C)C)cc1 | 18.8 | – | 0.85 | 15.9 | – | 2.14 | 8.85 | 32.5 | 23.2 | – | – | – |
| CCN(CCCCCCn1sc2cc(OC)c(OC)cc2c1=O)Cc1ccccc1N(C)C | 19.6 | – | 0.17 | 3.4 | – | 0.35 | 0.56 | 31.2 | 46.8 | – | – | – |
| COc1ccccc1CN(C)CCCCCCn1c(=O)c2cc(OC)c(OC)cc2[s+]1[O-] (configuration not stated) | – | – | – | – | – | 0.33 | 0.8 | 38 | 28.7 | 12.2 | 23.8 | – |
| COc1ccccc1CN(C)CCCCn1sc2cc(OC)c(OC)cc2c1=O | 19.2 | – | 0.37 | 7.1 | – | 0.39 | 5.9 | 11.7 | 25.5 | – | – | – |
| COc1cc2s[nH]c(=O)c2cc1OC | – | – | – | 21 | – | 0.29 | 34.9 | 12.2 | 10.3 | 14 | – | – |
| CCN(CCCCCCN1C(=O)c2cc(OC)c(OC)cc2S1(=O)=O)Cc1ccccc1 | – | – | – | – | – | 0.2 | 13.1 | 6 | 35.7 | 38.9 | 30.2 | – |
| COc1cc2c(cc1OC)C(=O)C(CC1CCN(Cc3ccccc3)CC1)C2 (configuration not stated) [DONEPEZIL] | – | – | – | – | – | – | – | – | – | – | – | 21.4 |
| CCN(CCCCCCn1sc2cc(OC)c(OC)cc2c1=O)Cc1ccccc1OC | – | – | – | 7.9 | 4.32 | 0.28 | 0.46 | 48 | 46.9 | 43.8 | – | – |
| COc1cc2sn(CCCCCCN(C)Cc3ccccc3)c(=O)c2cc1OC | 13.2 | – | 1.74 | 23 | – | 0.29 | 0.35 | 4.3 | 23.1 | – | – | – |
| CCN(CCCCCCn1sc2cc(OC)c(OC)cc2c1=O)Cc1ccc(N(C)C)cc1 | 12.4 | – | 0.57 | 7.1 | – | 1.92 | 6.5 | 33.4 | 22.7 | – | – | – |
| CCN(CCCCn1sc2cc(OC)c(OC)cc2c1=O)Cc1ccccc1N(C)C | – | – | – | 9.9 | – | 0.34 | 7.1 | 11.7 | 32.6 | 46.5 | – | – |
| CCN(CCCn1sc2cc(OC)c(OC)cc2c1=O)Cc1ccc(N(C)C)cc1 | – | – | – | 11.3 | – | 0.58 | 12.9 | 13.4 | 9.6 | 40.1 | – | – |
